Data from ChEMBL document CHEMBL1134236, “Anti-MRSA cephems. Part 1: C-3 substituted thiopyridinium derivatives” (Bioorg Med Chem Lett, 2001).
In brackets after ≈: the same amount, converted by molar mass.

Key:
Staphylococcus aureus [1] = assay: Dose required for protective activity against methicillin-resistant Staphylococcus aureus (MRSA) A27223 in mouse following i.m. administration.; details: im, read-out: PD50
Staphylococcus aureus [2] = assay: Minimum inhibitory concentration against methicillin-resistant Staphylococcus aureus (MRSA) A27223 in the presence of 50% calf serum.; type: functional
How it was run: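 NCCLS broth MIC in Mueller-Hinton broth with 2% NaCl plus 50% calf serum. Inoculum about 5×10⁵ CFU/mL, incubated at 35 °C for 24 h. Read as the lowest concentration with no visible growth.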

Staphylococcus aureus [3] = assay: Minimum inhibitory concentration against methicillin-resistant Staphylococcus aureus (MRSA) A27223; type: functional
How it was run: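 Broth microdilution per NCCLS in Mueller-Hinton broth with 2% NaCl. Inoculum about 5×10⁵ CFU/mL, incubated at 35 °C for 24 h. MIC is the lowest drug concentration that inhibits all visible growth.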

## Cc1cc(SCC2=C(C(=O)[O-])N3C(=O)[C@@H](NC(=O)CSc4cc(Cl)ccc4Cl)[C@H]3SC2)cc(CCC(=O)O)[n+]1CCO
Staphylococcus aureus [1]
  ED50: 8.4 mg/kg
Staphylococcus aureus [2]
  MIC: 4 µg/mL
Staphylococcus aureus [3]
  MIC: 2 µg/mL (≈ 2.97 µM)

## C[n+]1ccc(SCC2=C(C(=O)[O-])N3C(=O)[C@@H](NC(=O)CSc4cc(Cl)ccc4Cl)[C@H]3SC2)cc1CCCC(=O)O
Staphylococcus aureus [1]
  ED50: 5.2 mg/kg
Staphylococcus aureus [2]
  MIC: 8 µg/mL
Staphylococcus aureus [3]
  MIC: 4 µg/mL (≈ 6.22 µM)

## NCCC[n+]1ccc(SCC2=C(C(=O)O)N3C(=O)[C@@H](NC(=O)CSc4cc(Cl)nc(Cl)c4)[C@H]3SC2)cc1CCCC(=O)O.O=C(O)C(F)(F)F.O=C([O-])C(F)(F)F
Staphylococcus aureus [1]
  ED50: 4.3 mg/kg
Staphylococcus aureus [2]
  MIC: 4 µg/mL
Staphylococcus aureus [3]
  MIC: 2 µg/mL

## Cc1cc(SCC2=C(C(=O)[O-])N3C(=O)[C@@H](NC(=O)CSc4cc(Cl)ccc4Cl)[C@H]3SC2)cc(CCC(=O)O)[n+]1-c1cccc(O)c1
Staphylococcus aureus [1]
  ED50: > 25 mg/kg
Staphylococcus aureus [2]
  MIC: 8 µg/mL
Staphylococcus aureus [3]
  MIC: 4 µg/mL (≈ 5.55 µM)

## Cc1cc(SCC2=C(C(=O)[O-])N3C(=O)[C@@H](NC(=O)CSc4cc(Cl)ccc4Cl)[C@H]3SC2)cc(CCC(=O)O)[n+]1CCc1cccs1
Staphylococcus aureus [1]
  ED50: > 23 mg/kg
Staphylococcus aureus [2]
  MIC: 8 µg/mL
Staphylococcus aureus [3]
  MIC: 4 µg/mL (≈ 5.41 µM)

## Cc1cc(SCC2=C(C(=O)[O-])N3C(=O)[C@@H](NC(=O)CSc4cc(Cl)ccc4Cl)[C@H]3SC2)cc(CCC(=O)O)[n+]1Cc1cccs1
Staphylococcus aureus [1]
  ED50: > 23 mg/kg
Staphylococcus aureus [2]
  MIC: 8 µg/mL
Staphylococcus aureus [3]
  MIC: 4 µg/mL (≈ 5.52 µM)

## Cc1cc(SCC2=C(C(=O)[O-])N3C(=O)[C@@H](NC(=O)CSc4cc(Cl)ccc4Cl)[C@H]3SC2)cc(CCc2ccc(Cl)s2)[n+]1CC[C@@H](O)C(=O)O
Staphylococcus aureus [1]
  ED50: > 23 mg/kg
Staphylococcus aureus [2]
  MIC: 8 µg/mL
Staphylococcus aureus [3]
  MIC: 8 µg/mL (≈ 9.96 µM)

## Cc1cc(SCC2=C(C(=O)[O-])N3C(=O)[C@@H](NC(=O)CSc4cc(Cl)ccc4Cl)[C@H]3SC2)cc(CCc2ccccc2)[n+]1CCS(=O)(=O)O
Staphylococcus aureus [1]
  ED50: > 25 mg/kg
Staphylococcus aureus [2]
  MIC: 4 µg/mL
Staphylococcus aureus [3]
  MIC: 2 µg/mL (≈ 2.6 µM)

## CSCCC[n+]1c(C)cc(SCC2=C(C(=O)[O-])N3C(=O)[C@@H](NC(=O)CSc4cc(Cl)ccc4Cl)[C@H]3SC2)cc1CCC(=O)O
Staphylococcus aureus [1]
  ED50: > 25 mg/kg
Staphylococcus aureus [2]
  MIC: 4 µg/mL
Staphylococcus aureus [3]
  MIC: 2 µg/mL (≈ 2.79 µM)
